Results taken from ChEMBL document CHEMBL4428138, “Design, Synthesis, and Antitumor Evaluation of 4-Amino-(1H)-pyrazole Derivatives as JAKs Inhibitors” (ACS Med Chem Lett, 2016).
Each block holds one molecule with its values, some of them ahead of it.

Assays:
HEL [1] = test: Antiproliferative activity against HEL cells harboring JAK2 V617F mutant at 5 uM after 48 hrs by MTT assay; type: functional, Homo sapiens
PC-3 = test: Antiproliferative activity against human PC3 cells after 48 hrs by MTT assay; type: functional, cell-based; conditions: PC-3, 48 h
Summary of the method: (§1)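 Panel: human prostate cancer PC-3, breast cancer MCF-7, erythroleukemia HEL, myelogenous leukemia K562 and lymphoid leukemia MOLT4 lines. Cells were exposed to compound for 48 h with MTT read-out.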

[2] = biological target: RAC-alpha serine/threonine-protein kinase (Homo sapiens) (UniProt P31749); test: Inhibition of AKT1 (unknown origin) at 20 nM relative to control
[3] = biological target: Receptor-type tyrosine-protein kinase FLT3 (Homo sapiens) (UniProt P36888); test: Inhibition of FLT3 (unknown origin) at 20 nM relative to control
[4] = biological target: Focal adhesion kinase 1 (Homo sapiens) (UniProt Q05397); test: Inhibition of FAK (unknown origin) at 20 nM relative to control
[5] = biological target: RAF proto-oncogene serine/threonine-protein kinase (Homo sapiens) (UniProt P04049); test: Inhibition of RAF1 (unknown origin) at 20 nM relative to control
[6] = biological target: Tyrosine-protein kinase ABL1 (Homo sapiens) (UniProt P00519); test: Inhibition of ABL (unknown origin) at 20 nM relative to control
[7] = biological target: Platelet-derived growth factor receptor alpha (Homo sapiens) (UniProt P16234); test: Inhibition of PDGFRalpha (unknown origin) at 20 nM relative to control
HEL [8] = test: Antiproliferative activity against HEL cells harboring JAK2 V617F mutant after 48 hrs by MTT assay; type: functional, cell-based; conditions: Homo sapiens; summary of the method: as §1
[9] = biological target: Hepatocyte growth factor receptor (Homo sapiens) (UniProt P08581); test: Inhibition of c-Met (unknown origin) at 20 nM relative to control
[10] = biological target: Cyclin-dependent kinase 4 (Homo sapiens) (UniProt P11802); test: Inhibition of CDK4 (unknown origin) at 20 nM relative to control
[11] = biological target: Vascular endothelial growth factor receptor 2 (Homo sapiens) (UniProt P35968); test: Inhibition of VEGFR2 (unknown origin) at 20 nM relative to control
[12] = biological target: Proto-oncogene tyrosine-protein kinase Src (Homo sapiens) (UniProt P12931); test: Inhibition of SRC (unknown origin) at 20 nM relative to control
[13] = biological target: Epidermal growth factor receptor (Homo sapiens) (UniProt P00533); test: Inhibition of EGFR (unknown origin) at 20 nM relative to control
[14] = biological target: ALK tyrosine kinase receptor (Homo sapiens) (UniProt Q9UM73); test: Inhibition of ALK (unknown origin) at 20 nM relative to control
K562 = test: Antiproliferative activity against human K562 cells after 48 hrs by MTT assay; type: functional, cell-based; conditions: K562, 48 h; summary of the method: as §1
MOLT-4 = test: Antiproliferative activity against human MOLT4 cells after 48 hrs by MTT assay; type: functional, cell-based; conditions: MOLT-4, 48 h; summary of the method: as §1
[15] = biological target: Mast/stem cell growth factor receptor Kit (Homo sapiens) (UniProt P10721); test: Inhibition of c-Kit (unknown origin) at 20 nM relative to control
[16] = biological target: Non-receptor tyrosine-protein kinase TYK2 (Homo sapiens) (UniProt P29597); test: Inhibition of TYK2 (unknown origin) at 20 nM relative to control
MCF7 = test: Antiproliferative activity against human MCF7 cells after 48 hrs by MTT assay; type: functional, cell-based; conditions: MCF7, 48 h; summary of the method: as §1
[17] = biological target: Tyrosine-protein kinase JAK3 (Homo sapiens, UniProt P52333); test: Inhibition of human recombinant JAK3 using Ulight-CAGAGAIETDKEYYTVKD as substrate by LANCE assay
[18] = biological target: Tyrosine-protein kinase JAK1 (Homo sapiens, UniProt P23458); test: Inhibition of human recombinant JAK1 using Ulight-CAGAGAIETDKEYYTVKD as substrate by LANCE assay
[19] = Selectivity ratio of IC50 for human PC3 cells to IC50 for human K562 cells; type: functional
[20] = Selectivity ratio of IC50 for human MOLT4 cells to IC50 for HEL cells harboring JAK2 V617F mutant; type: functional
[21] = Selectivity ratio of IC50 for human MCF7 cells to IC50 for HEL cells harboring JAK2 V617F mutant; type: functional
[22] = Selectivity ratio of IC50 for human MOLT4 cells to IC50 for human K562 cells; type: functional
[23] = Selectivity ratio of IC50 for human MCF7 cells to IC50 for human K562 cells; type: functional
[24] = Selectivity ratio of IC50 for human PC3 cells to IC50 for HEL cells harboring JAK2 V617F mutant; type: functional

Epidermal growth factor receptor (Homo sapiens), sequence (P00533 whole entry): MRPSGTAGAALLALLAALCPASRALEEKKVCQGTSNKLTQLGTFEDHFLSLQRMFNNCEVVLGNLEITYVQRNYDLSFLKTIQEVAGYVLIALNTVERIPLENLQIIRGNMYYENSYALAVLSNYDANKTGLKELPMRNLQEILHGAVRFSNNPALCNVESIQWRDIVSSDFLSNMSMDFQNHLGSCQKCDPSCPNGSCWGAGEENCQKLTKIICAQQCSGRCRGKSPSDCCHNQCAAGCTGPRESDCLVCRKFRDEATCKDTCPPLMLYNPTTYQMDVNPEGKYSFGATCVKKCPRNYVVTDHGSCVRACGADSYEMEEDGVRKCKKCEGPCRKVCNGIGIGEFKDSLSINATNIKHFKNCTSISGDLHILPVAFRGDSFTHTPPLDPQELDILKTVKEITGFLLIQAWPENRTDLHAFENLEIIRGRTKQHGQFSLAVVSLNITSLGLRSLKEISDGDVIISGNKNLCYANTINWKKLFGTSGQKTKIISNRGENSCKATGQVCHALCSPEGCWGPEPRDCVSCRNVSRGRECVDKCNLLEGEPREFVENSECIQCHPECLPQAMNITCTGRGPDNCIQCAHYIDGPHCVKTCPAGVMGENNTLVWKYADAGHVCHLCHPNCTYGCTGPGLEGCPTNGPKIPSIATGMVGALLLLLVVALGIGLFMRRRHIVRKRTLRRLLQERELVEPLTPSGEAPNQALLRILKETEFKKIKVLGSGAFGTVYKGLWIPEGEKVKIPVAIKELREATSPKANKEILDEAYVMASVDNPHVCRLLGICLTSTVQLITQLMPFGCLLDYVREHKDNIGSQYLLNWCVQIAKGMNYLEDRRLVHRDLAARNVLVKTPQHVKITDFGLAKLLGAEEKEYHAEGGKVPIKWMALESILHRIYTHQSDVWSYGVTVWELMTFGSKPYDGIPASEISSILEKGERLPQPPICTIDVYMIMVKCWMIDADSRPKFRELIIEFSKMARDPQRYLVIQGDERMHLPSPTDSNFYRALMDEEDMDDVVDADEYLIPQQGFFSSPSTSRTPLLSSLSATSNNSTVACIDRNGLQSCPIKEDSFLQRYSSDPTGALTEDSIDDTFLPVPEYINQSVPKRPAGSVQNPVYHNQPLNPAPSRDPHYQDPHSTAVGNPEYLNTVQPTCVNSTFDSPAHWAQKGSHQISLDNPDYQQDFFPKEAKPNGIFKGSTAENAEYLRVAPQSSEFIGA
Mast/stem cell growth factor receptor Kit (Homo sapiens), sequence (P10721 whole entry): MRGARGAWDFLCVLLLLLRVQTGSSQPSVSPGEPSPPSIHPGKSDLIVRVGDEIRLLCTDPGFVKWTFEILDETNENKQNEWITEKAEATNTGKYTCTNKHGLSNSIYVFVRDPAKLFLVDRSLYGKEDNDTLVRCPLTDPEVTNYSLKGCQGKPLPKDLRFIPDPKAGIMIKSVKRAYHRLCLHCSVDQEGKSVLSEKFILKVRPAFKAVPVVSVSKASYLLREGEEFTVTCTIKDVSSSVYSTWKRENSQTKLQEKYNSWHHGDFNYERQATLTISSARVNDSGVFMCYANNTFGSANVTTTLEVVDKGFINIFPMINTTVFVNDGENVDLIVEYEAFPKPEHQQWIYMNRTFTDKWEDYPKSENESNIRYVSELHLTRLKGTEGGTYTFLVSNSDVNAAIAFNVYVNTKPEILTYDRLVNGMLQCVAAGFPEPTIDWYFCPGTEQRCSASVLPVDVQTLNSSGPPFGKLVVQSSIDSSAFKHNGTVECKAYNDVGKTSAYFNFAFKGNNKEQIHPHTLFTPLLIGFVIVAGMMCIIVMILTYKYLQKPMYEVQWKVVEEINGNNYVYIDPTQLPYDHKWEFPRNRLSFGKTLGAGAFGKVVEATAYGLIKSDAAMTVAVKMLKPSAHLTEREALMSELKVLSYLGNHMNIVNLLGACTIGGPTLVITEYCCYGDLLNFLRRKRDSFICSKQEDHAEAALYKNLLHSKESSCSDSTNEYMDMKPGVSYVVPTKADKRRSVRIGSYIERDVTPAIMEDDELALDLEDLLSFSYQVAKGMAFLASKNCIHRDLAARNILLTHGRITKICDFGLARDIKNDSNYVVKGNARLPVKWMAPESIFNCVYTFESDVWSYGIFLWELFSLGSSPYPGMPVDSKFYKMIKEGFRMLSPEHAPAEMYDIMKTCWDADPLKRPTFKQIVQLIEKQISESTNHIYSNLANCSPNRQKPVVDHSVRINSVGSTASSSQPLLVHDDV
Non-receptor tyrosine-protein kinase TYK2 (Homo sapiens), sequence (P29597 whole entry): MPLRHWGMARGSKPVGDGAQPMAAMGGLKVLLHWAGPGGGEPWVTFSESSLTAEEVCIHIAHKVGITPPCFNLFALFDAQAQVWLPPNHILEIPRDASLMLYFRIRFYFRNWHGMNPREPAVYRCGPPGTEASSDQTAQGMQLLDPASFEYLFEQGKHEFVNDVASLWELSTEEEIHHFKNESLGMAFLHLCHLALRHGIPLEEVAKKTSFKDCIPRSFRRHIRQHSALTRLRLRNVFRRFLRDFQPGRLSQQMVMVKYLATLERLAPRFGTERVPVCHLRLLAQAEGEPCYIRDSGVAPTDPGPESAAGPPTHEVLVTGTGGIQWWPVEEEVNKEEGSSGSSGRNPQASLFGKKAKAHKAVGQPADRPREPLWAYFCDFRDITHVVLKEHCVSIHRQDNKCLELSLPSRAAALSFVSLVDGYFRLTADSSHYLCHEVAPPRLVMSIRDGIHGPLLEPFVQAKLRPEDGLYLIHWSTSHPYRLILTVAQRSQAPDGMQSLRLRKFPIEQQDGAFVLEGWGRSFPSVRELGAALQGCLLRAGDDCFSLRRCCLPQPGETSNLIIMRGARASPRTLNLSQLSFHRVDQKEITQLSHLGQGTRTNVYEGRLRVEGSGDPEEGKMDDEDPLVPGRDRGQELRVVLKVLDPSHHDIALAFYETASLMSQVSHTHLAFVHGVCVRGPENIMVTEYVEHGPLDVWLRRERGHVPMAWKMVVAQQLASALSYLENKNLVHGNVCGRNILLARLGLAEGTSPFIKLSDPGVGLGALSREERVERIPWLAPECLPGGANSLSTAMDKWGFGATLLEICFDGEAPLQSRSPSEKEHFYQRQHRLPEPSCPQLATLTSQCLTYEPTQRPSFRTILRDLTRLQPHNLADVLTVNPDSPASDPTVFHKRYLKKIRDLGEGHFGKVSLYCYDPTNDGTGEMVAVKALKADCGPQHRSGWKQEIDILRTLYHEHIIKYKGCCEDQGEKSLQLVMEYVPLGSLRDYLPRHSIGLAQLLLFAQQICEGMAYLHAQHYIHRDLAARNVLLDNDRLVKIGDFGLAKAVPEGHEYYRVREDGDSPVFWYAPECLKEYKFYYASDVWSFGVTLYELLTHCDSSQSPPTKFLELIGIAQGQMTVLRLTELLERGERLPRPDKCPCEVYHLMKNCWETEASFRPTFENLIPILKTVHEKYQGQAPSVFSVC
ALK tyrosine kinase receptor (Homo sapiens), sequence (Q9UM73 19-1620 limits assumed): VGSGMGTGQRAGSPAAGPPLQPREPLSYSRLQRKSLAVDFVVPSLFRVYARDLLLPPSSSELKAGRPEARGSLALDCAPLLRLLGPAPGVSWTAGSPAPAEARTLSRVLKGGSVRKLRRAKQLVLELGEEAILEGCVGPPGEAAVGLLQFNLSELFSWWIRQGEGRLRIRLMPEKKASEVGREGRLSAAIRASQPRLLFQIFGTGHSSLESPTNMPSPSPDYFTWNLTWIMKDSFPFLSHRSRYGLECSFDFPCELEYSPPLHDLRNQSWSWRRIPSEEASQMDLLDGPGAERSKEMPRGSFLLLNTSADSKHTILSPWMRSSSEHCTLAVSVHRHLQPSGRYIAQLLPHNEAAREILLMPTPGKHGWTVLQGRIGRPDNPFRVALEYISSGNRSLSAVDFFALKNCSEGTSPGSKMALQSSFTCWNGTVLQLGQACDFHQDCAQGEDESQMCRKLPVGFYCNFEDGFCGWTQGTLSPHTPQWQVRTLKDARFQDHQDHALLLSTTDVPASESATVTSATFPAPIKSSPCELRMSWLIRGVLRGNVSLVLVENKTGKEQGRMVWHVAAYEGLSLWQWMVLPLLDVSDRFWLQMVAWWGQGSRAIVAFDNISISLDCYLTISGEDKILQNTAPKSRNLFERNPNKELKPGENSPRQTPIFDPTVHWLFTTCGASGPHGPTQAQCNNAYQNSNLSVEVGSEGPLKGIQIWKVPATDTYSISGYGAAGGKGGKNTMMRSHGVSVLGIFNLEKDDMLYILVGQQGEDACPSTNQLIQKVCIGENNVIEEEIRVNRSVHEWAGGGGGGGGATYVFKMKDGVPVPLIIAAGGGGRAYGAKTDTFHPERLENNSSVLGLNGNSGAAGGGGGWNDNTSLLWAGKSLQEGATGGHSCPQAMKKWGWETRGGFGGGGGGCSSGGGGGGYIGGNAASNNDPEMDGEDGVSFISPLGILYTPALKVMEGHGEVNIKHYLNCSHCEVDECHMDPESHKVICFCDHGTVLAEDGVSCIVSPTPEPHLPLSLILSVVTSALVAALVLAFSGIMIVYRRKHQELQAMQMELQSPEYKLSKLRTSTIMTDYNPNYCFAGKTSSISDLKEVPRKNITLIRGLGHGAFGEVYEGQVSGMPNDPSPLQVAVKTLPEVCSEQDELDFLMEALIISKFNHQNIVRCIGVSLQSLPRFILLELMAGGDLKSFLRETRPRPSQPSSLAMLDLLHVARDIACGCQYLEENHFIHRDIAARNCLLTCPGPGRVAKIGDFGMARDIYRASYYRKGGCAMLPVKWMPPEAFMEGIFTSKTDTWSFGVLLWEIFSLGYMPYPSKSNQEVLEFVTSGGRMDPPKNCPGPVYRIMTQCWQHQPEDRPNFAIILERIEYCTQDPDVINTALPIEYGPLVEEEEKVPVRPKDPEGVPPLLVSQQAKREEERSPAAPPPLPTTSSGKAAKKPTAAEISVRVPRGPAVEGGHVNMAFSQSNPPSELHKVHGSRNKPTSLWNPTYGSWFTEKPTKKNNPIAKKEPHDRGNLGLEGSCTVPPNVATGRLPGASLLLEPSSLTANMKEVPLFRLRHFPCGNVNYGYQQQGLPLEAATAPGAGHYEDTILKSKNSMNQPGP

SMILES: C#Cc1cccc(Nc2ccnc(Nc3cn[nH]c3)n2)c1
Activity (HEL [1]): <50%

IC50 (PC-3): 1.08 µM | inhibition [2]: 7.5% | inhibition [3]: 78.7% | inhibition [4]: 33.5% | inhibition [5]: -7.1% | inhibition [6]: -3.1% | inhibition [7]: 54.1% | inhibition [9]: 17.9% | inhibition [10]: 36.2% | inhibition [11]: 48.6% | inhibition [12]: 27% | inhibition [13]: 10.5% | inhibition [14]: 6.9% | IC50 (K562): 0.77 µM | IC50 (MOLT-4): 1.61 µM | inhibition [15]: 12.1% | inhibition [16]: 79.4% | IC50 (MCF7): 1.33 µM | IC50 [17]: 0.0035 µM | IC50 [18]: 0.0034 µM
SMILES: Clc1cccc(Nc2nc(Nc3cn[nH]c3)ncc2Cl)c1
Activity (HEL [1]): >50% | IC50 (HEL [8]): 1.08 µM

IC50 (K562): > 8.3 µM | IC50 (MCF7): > 5 µM
SMILES: Clc1cccc(Nc2nc(Nc3cn[nH]c3)nc3ccccc23)c1
Activity (HEL [1]): <50% | IC50 (HEL [8]): 9.71 µM

SMILES: COc1ccc(Nc2nc(Nc3cn[nH]c3)nc3ccccc23)cc1
Activity (HEL [1]): <50%

IC50 (PC-3): > 5 µM | IC50 (K562): 10.3 µM | IC50 (MCF7): > 5 µM
SMILES: N#CC[C@H](C1CCCC1)n1cc(-c2ncnc3[nH]ccc23)cn1 [RUXOLITINIB]
IC50 (HEL [8]): 2.62 µM

SMILES: COc1ccc(Nc2nc(Nc3cn[nH]c3)ncc2F)cc1
Activity (HEL [1]): <50%

SMILES: Clc1ccc(Nc2nc(Nc3cn[nH]c3)nc3ccccc23)cc1
Activity (HEL [1]): <50%

IC50 (PC-3): 13.5 µM | IC50 (K562): 3.72 µM | IC50 (MOLT-4): > 5 µM | IC50 (MCF7): > 5 µM
SMILES: Clc1ccccc1CNc1nc(Nc2cn[nH]c2)nc2[nH]ccc12
Activity (HEL [1]): >50%

SMILES: Clc1ccccc1CNc1nc(Nc2cn[nH]c2)nc2ccccc12
Activity (HEL [1]): <50%

SMILES: Clc1ccc(Nc2nc(Nc3cn[nH]c3)nc3[nH]ccc23)cc1
Activity (HEL [1]): >50%

IC50 (PC-3): 10.4 µM | IC50 (K562): 3.79 µM
SMILES: Fc1cnc(Nc2cn[nH]c2)nc1Nc1ccc(Cl)cc1
Activity (HEL [1]): <50% | IC50 (HEL [8]): 3.96 µM

IC50 (PC-3): 2.3 µM | IC50 (K562): 2.08 µM
SMILES: COc1ccc(Nc2nc(Nc3cn[nH]c3)ncc2Cl)cc1
Activity (HEL [1]): >50% | IC50 (HEL [8]): 1.76 µM

SMILES: Clc1ccc(Nc2ccnc(Nc3cn[nH]c3)n2)cc1
Activity (HEL [1]): <50%

IC50 (PC-3): 5.38 µM | IC50 (K562): > 8.3 µM | IC50 (MOLT-4): > 5 µM | IC50 (MCF7): 3.66 µM
SMILES: Clc1cnc(Nc2cn[nH]c2)nc1Nc1ccccc1
Activity (HEL [1]): >50% | IC50 (HEL [8]): 5.93 µM

SMILES: Clc1ccccc1Nc1ccnc(Nc2cn[nH]c2)n1
Activity (HEL [1]): <50%

SMILES: c1ccc(Nc2nc(Nc3cn[nH]c3)nc3ccccc23)cc1
Activity (HEL [1]): <50%

SMILES: COc1ccc(Nc2nc(Nc3cn[nH]c3)nc3[nH]ccc23)cc1
Activity (HEL [1]): >50%

IC50 (PC-3): 2.57 µM | IC50 (K562): 1.7 µM | IC50 (MOLT-4): 1.37 µM | IC50 (MCF7): 1.93 µM
SMILES: Clc1ccc(Nc2nc(Nc3cn[nH]c3)ncc2Cl)cc1
Activity (HEL [1]): >50% | IC50 (HEL [8]): 1.53 µM

SMILES: N#Cc1ccccc1Nc1ccnc(Nc2cn[nH]c2)n1
Activity (HEL [1]): <50%

IC50 (PC-3): 1.13 µM | IC50 (K562): 1.29 µM | IC50 (MOLT-4): 1.26 µM | IC50 (MCF7): 1.1 µM
SMILES: Clc1ccccc1Nc1nc(Nc2cn[nH]c2)ncc1Cl
Activity (HEL [1]): >50% | IC50 (HEL [8]): 1.24 µM

IC50 (PC-3): 1.03 µM | IC50 (K562): 1.86 µM | IC50 (MOLT-4): 3.28 µM | IC50 (MCF7): 1.87 µM
SMILES: Fc1ccc(Nc2nc(Nc3cn[nH]c3)ncc2Cl)cc1
Activity (HEL [1]): >50% | IC50 (HEL [8]): 1.18 µM

IC50 (PC-3): 4.47 µM | inhibition [2]: -3% | inhibition [3]: 15.2% | inhibition [4]: 7.4% | inhibition [5]: 3.7% | inhibition [6]: 3.1% | inhibition [7]: 11.9% | inhibition [9]: 6.3% | inhibition [10]: -5.3% | inhibition [11]: 0% | inhibition [12]: 12.6% | inhibition [13]: 8.3% | inhibition [14]: 15.1% | IC50 (K562): 0.37 µM | IC50 (MOLT-4): > 5 µM | inhibition [15]: 0.6% | inhibition [16]: 34.6% | IC50 (MCF7): > 5 µM
SMILES: c1ccc(Nc2nc(Nc3cn[nH]c3)nc3[nH]ccc23)cc1
Ratio IC50 [19]: >10 | Ratio IC50 [20]: >10 | Activity (HEL [1]): >50% | IC50 (HEL [8]): 0.35 µM | Ratio IC50 [21]: >10 | Ratio IC50 [22]: >10 | Ratio IC50 [23]: >10 | Ratio IC50 [24]: >10

SMILES: C#Cc1cccc(Nc2nc(Nc3cn[nH]c3)nc3ccccc23)c1
Activity (HEL [1]): <50%

SMILES: Fc1cnc(Nc2cn[nH]c2)nc1Nc1ccccc1
Activity (HEL [1]): <50%
